Reference: ChEMBL document CHEMBL1687827, “Profiling the Aspergillus fumigatus proteome in response to caspofungin” (2011)
Active and inactive are the calls of the source. The calls are words filed in the database; no cut-off is given here.

Columns and labels:
[1] = system: Aspergillus fumigatus; test: Induction of change in ribosomal protein L26 gene expression in drug-susceptible Aspergillus fumigatus KU80 delta-akuB at 0.12 ug/ml after 24 hrs in YPD medium by microarray analysis relative to control; format: functional
Outline: (§1)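 Mycelia grown from 1 × 10⁵ conidia/ml in YPD at 37°C, 225 rpm, with or without 0.12 μg/ml caspofungin. Total RNA extracted, DNase-treated; 2 μg labelled per TIGR SOP M007 for whole-genome array hybridization. Three independent experiments with dye flip (6 replicates); >2-fold change deemed significant.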

[2] = system: Aspergillus fumigatus; test: Induction of change in ribosomal protein S9 protein level in iTRAQ114 labelled secreted fraction of drug-susceptible Aspergillus fumigatus KU80 delta-akuB at 0.12 ug/ml after 24 hrs in YPD medium by MS (MS/MS) analysis relative to control; format: functional
Outline: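 Conidia (1 × 10⁵/ml) grown in YPD, 37°C, 225 rpm, ± 0.12 μg/ml caspofungin; filtrate taken as secreted fraction, French-press lysate 5,000 × g pellet as cell wall/plasma membrane. Trypsin digests 8-plex iTRAQ-labelled (drug-free channels as references), pooled, 2D-chromatography, MS/MS. Median-normalized; protein ratio = median of unique-peptide ratios, log2 normalized.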

[3] = system: Aspergillus fumigatus; test: Induction of change in carbonic anhydrase family gene expression in drug-susceptible Aspergillus fumigatus KU80 delta-akuB at 0.12 ug/ml after 24 hrs in YPD medium by microarray analysis relative to control; format: functional
Outline: (§2)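 Mycelia grown in YPD ± 0.12 μg/ml caspofungin (1 × 10⁵ conidia/ml, 37°C, shaking) and harvested at 24 or 48 h. Total RNA extracted, DNase-treated and quality-checked; 2 μg labelled per TIGR SOP M007 and hybridized to whole-genome arrays. Three independent experiments with dye flip (6 replicates); drug vs untreated fold change.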

[4] = system: Aspergillus fumigatus; test: Induction of change in conserved hypothetical gene locus AFUA_5G03010 expression in drug-susceptible Aspergillus fumigatus KU80 delta-akuB at 0.12 ug/ml after 24 hrs in YPD medium by microarray analysis relative to control; format: functional; outline: as §2
[5] = system: Aspergillus fumigatus; test: Induction of change in IgE-binding protein level in iTRAQ-116 labelled secreted fraction of drug-susceptible Aspergillus fumigatus KU80 delta-akuB at 0.12 ug/ml after 48 hrs in YPD medium by MS (MS/MS) analysis relative to control; format: functional
Outline: (§3)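 Conidia at 1 × 10⁵/ml grown shaking at 37°C in YPD with or without 0.12 μg/ml caspofungin; mycelia filtered at 24 or 48 h. Secreted fraction taken from the filtrate; cell wall/plasma membrane pellet recovered after French-press lysis and a 5,000 × g spin. Proteins trypsin-digested and iTRAQ-labelled, drug vs no-drug channels at each time, then 2D LC-MS/MS. Protein ratio is the median of ratios from uniquely assigned peptides after median normalization.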

[6] = system: Aspergillus fumigatus; test: Induction of change in Mn superoxide dismutase MnSOD protein level in iTRAQ114 labelled cell wall fraction of drug-susceptible Aspergillus fumigatus KU80 delta-akuB at 0.12 ug/ml after 24 hrs in YPD medium by MS (MS/MS) analysis relative to control; format: functional; outline: as §3
[7] = system: Aspergillus fumigatus; test: Induction of change in C2H2 transcription factor (Rpn4), putative gene expression in drug-susceptible Aspergillus fumigatus KU80 delta-akuB at 0.12 ug/ml after 48 hrs in YPD medium by microarray analysis relative to control; format: functional; outline: as §2
[8] = system: Aspergillus fumigatus; test: Induction of change in hypothetical gene locus AFUA_6G06840 expression in drug-susceptible Aspergillus fumigatus KU80 delta-akuB at 0.12 ug/ml after 48 hrs in YPD medium by microarray analysis relative to control; format: functional; outline: as §1
[9] = system: Aspergillus fumigatus; test: Antifungal activity against drug-susceptible Aspergillus fumigatus KU80 delta-akuB assessed as change in hyphal morphology by YPD medium; format: functional; conditions: read-out: MEC
Outline: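 Broth microdilution per CLSI M38-A2, in triplicate, in YPD broth (2% yeast extract, 4% peptone, 4% dextrose); minimum effective concentration read as the lowest drug concentration giving a significant change in hyphal morphology visible by eye. Caspofungin dissolved in sterile water.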

[10] = system: Aspergillus fumigatus; test: Antifungal activity against drug-resistant Aspergillus fumigatus EMFR-S678P assessed as reduction in colony size at 0.12 ug/ml; format: functional, organism-based
[11] = system: Aspergillus fumigatus; test: Induction of change in cytochrome b5, putative protein level in iTRAQ114 labelled secreted fraction of drug-resistant Aspergillus fumigatus EMFR-S678P at 0.12 ug/ml after 24 hrs in YPD medium by MS (MS/MS) analysis relative to control; format: functional
Outline: (§4)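 Conidia at 1 × 10⁵/ml were grown at 37°C, shaking at 225 rpm, in YPD with or without 0.12 μg/ml caspofungin for 24 or 48 h. The culture filtrate was kept as the secreted fraction. Mycelia were lysed by French press in HEPES/glycerol/EDTA/PMSF/DTT buffer, and the 5,000 × g pellet was washed to give CW/PM. Proteins were reduced, alkylated and trypsin-digested at 37°C overnight, then iTRAQ-labelled and run by 2D LC-MS/MS. Ratios are the median of unique-peptide ratios, median-normalized, versus the no-drug control.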

[12] = system: Aspergillus fumigatus; test: Induction of change in pyruvate decarboxylase PdcA, putative protein level in iTRAQ-118 labelled cell wall fraction of drug-resistant Aspergillus fumigatus EMFR-S678P at 0.12 ug/ml after 24 hrs in YPD medium by MS (MS/MS) analysis relative to control; format: functional, organism-based; outline: as §4
[13] = system: Aspergillus fumigatus; test: Induction of change in BYS1 domain protein, putative protein level in iTRAQ-118 labelled cell wall fraction of drug-resistant Aspergillus fumigatus EMFR-S678P at 0.12 ug/ml after 24 hrs in YPD medium by MS (MS/MS) analysis relative to control; format: functional, organism-based; outline: as §4
[14] = system: Aspergillus fumigatus; test: Induction of change in glycine-rich RNA-binding protein, putative protein level in iTRAQ-118 labelled cell wall fraction of drug-resistant Aspergillus fumigatus EMFR-S678P at 0.12 ug/ml after 24 hrs in YPD medium by MS (MS/MS) analysis relative to control; format: functional; outline: as §4
[15] = system: Aspergillus fumigatus; test: Induction of change in transcriptional repressor TupA/RocA, putative protein level in iTRAQ-118 labelled cell wall fraction of drug-resistant Aspergillus fumigatus EMFR-S678P at 0.12 ug/ml after 24 hrs in YPD medium by MS (MS/MS) analysis relative to control; format: functional; outline: as §4
[16] = system: Aspergillus fumigatus; test: Induction of change in mitochondrial hypoxia responsive domain protein level in iTRAQ-118 labelled cell wall fraction of drug-resistant Aspergillus fumigatus EMFR-S678P at 0.12 ug/ml after 48 hrs in YPD medium by MS (MS/MS) analysis relative to control; format: functional; outline: as §4
[17] = system: Aspergillus fumigatus; test: Induction of change in nascent polypeptide-associated complex (NAC) subunit, putative protein level in iTRAQ-116 labelled secreted fraction of drug-resistant Aspergillus fumigatus EMFR-S678P at 0.12 ug/ml after 48 hrs in YPD medium by MS (MS/MS) analysis relative to control; format: functional, organism-based; outline: as §4
[18] = system: Aspergillus fumigatus; test: Induction of change in BYS1 domain protein, putative protein level in iTRAQ-121 labelled cell wall fraction of drug-susceptible Aspergillus fumigatus KU80 delta-akuB at 0.12 ug/ml after 48 hrs in YPD medium by MS (MS/MS) analysis relative to control

`CC[C@H](C)C[C@H](C)CCCCCCCCC(=O)N[C@H]1C[C@@H](O)[C@@H](NCCN)NC(=O)[C@@H]2[C@@H](O)CCN2C(=O)[C@H]([C@H](O)CCN)NC(=O)[C@H]([C@H](O)[C@@H](O)c2ccc(O)cc2)NC(=O)[C@@H]2C[C@@H](O)CN2C(=O)[C@H]([C@@H](C)O)NC1=O` [CASPOFUNGIN] was tested, and the “fold change (FC)” value [1] was 5.3, the “fold change (FC)” value [2] was 1.1 and the “fold change (FC)” value [3] was -6.5. For the same compound, the “fold change (FC)” value [4] was 5.6, the “fold change (FC)” value [5] was -1 and the “fold change (FC)” value [6] was -1.2. For the same compound, the “fold change (FC)” value [7] was -2.4, the “fold change (FC)” value [8] was -2.1 and the minimal effective concentration [9] was 0.19 µg/mL. For the same compound, the Activity [10] was “Active”, the “fold change (FC)” value [11] was -1.32 and the Activity [12] was “inactive”. The Activity [13] was “inactive”, the “fold change (FC)” value [14] was 1.52 and the “fold change (FC)” value [15] was 1.32. For the same compound, the “fold change (FC)” value [16] was 1.07, the Activity [17] was “inactive” and the “fold change (FC)” value [18] was -2.5.
